Measured values taken from PubChem BioAssay.
Active and inactive are the calls of the source.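 How the source made its calls, unless noted: active means viability at or under a set limit in both replicates, limit being median viability minus 3 SD (cut at about 48% in these data, passing the limit was not always enough); inconclusive means at or under the limit in just one replicate; inactive means at or above the limit in both replicates.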

Assays:
[1] = Her2 expression decrease, cell viability multiplex – SKBR3 breast tumor cells, AlphaScreen, ATP viability, primary screen (AID 461;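 active means Her2 level under about 52% in both replicate screens, with viability over 70% of control, limit read from the data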;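 on Her2 level: lower value means less Her2 protein in the cells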;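 on viability: percent of carrier control wells set as 100% viability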); conditions: SKBR3 Her2 protein level, 18-24 h, measured here: SKBR3 viability, ATP luminescence, at 10 µM
[2] = target: Receptor tyrosine-protein kinase erbB-2 (Homo sapiens) (UniProt P04626); experiment: as above; conditions: 18-24 h, at 10 µM, stronger effect = lower value
Receptor tyrosine-protein kinase erbB-2 (Homo sapiens), sequence (P04626 whole entry, looked up): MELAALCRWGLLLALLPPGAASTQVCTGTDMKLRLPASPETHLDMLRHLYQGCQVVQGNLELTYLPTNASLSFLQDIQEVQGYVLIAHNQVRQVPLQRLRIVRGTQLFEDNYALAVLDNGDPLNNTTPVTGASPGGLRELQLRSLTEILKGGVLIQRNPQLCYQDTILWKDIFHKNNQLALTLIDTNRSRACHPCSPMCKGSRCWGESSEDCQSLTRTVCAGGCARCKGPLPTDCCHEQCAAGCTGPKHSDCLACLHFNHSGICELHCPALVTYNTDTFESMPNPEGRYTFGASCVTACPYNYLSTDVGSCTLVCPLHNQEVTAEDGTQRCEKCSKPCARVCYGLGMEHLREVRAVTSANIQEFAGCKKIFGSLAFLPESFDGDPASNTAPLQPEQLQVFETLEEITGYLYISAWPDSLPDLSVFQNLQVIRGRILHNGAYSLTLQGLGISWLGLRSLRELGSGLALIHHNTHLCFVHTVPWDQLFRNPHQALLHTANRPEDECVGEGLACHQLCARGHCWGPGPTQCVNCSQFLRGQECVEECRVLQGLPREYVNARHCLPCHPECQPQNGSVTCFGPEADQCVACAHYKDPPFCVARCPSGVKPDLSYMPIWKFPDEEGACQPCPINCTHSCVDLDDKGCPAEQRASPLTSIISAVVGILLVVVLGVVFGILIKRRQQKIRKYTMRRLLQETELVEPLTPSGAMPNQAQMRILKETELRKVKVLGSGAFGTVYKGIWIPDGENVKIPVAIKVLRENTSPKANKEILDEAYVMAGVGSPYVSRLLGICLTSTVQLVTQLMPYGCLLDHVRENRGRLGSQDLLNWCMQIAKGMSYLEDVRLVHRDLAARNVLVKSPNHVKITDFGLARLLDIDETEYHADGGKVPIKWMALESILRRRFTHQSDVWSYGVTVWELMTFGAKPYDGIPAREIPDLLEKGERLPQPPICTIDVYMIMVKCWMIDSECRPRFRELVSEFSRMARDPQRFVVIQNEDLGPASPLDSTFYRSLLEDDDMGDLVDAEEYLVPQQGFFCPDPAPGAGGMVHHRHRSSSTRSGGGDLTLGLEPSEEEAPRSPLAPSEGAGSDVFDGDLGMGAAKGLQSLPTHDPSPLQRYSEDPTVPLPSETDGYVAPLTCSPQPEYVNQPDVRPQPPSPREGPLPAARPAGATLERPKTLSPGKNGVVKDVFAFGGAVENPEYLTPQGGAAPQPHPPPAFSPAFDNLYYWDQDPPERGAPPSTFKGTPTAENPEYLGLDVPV

[3] = reduced viability of SK-BR-3 breast cancer cells – cell-based, 24 h, human, pilot screen (AID 572;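 active means viability at or below 10% of carrier control in both of two separate runs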;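 further: compound exposure lasted between 18 and 24 h rather than exactly 24 h; 100% = carrier-treated control wells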); conditions: SK-BR-3 viability, CellTiter-Glo luminescence, at 10 µM, stronger effect = lower value
[4] = HUVEC growth inhibition – cell-based, human, primary screen (AID 575;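 active means viability at or below 30% in both replicate assays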;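 further: 100% = median of untreated cell wells with 0.1% DMSO on each plate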); conditions: HUVEC proliferation, CellTiter-Glo luminescence, 72 h; at 10 µM; stronger effect = lower value
How it was run: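 Test system – primary HUVEC, no more than 12 passages · Dosing – one dose, 10 µM final, 0.1% DMSO · Times – 72 h treatment at 37 °C · Measured by – ATP-based CellTiter-Glo luminescent read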

[5] = H69AR cell proliferation blockers – human, duplicate replicates, primary screen (AID 580); conditions: H69AR lung tumor cells viability, ATP luminescence, 72 h; at 10 µM; stronger effect = lower value;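 further: 100% = mean luminescence of untreated wells and 0% = no signal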
[6] = MRP1 drug-resistance reversers in H69AR cells – cell-based, doxorubicin co-treatment, pilot screen (AID 601;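 active means viability loss from added drug above about 55%, and viability with drug at most 40%, in both replicates, limit read from the data, passing the limit was not always enough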); conditions: CellTiter-Glo, 72 h, at 10 µM; for differential viability (reversal): stronger effect = higher value
[7] = yeast transport mutant growth inhibition pilot in 384-well plates, post-Golgi transport modulator project (AID 636; in the data active means inhibition above about 31%); conditions: absorbance 615 nm, about 18 h, stronger effect = higher value
[8] = growth suppression of yeast trafficking mutant, preliminary HTS, modulators of trafficking downstream of Golgi apparatus project, 1536-format plate, OD 615 nm (AID 637; in the data active means inhibition above about 30%); conditions: yeast transport mutant growth, absorbance 615 nm, 18 h; stronger effect = higher value
[9] = H69AR cells + 2 uM doxorubicin, measured here: viability with 2 uM doxorubicin, stronger effect = lower value
[10] = H69AR cells, compound alone cytotoxicity

| SMILES | viability [1] [%] | Her2 level [2] | viability [3] | viability [4] | viability [5] | differential viability (reversal) ([6]; H69AR cells + 2 uM doxorubicin) | viability [6, 9] [%] | viability [6, 10] [%] | inhibition [7] | inhibition [8] |
| --- | --- | --- | --- | --- | --- | --- | --- | --- | --- | --- |
| CCOC(=O)c1nnn(CC(=O)Nc2cccc(F)c2)c1C(=O)OCC | 112 | 95% (inactive) | 112% (inactive) | 100% (inactive) | 96.2% (inactive) | 3.89% (inactive) | 92.4 | 96.2 | -1.04% (inactive) | -6.35% (inactive) |
| COc1ccccc1NC(=O)c1ccc(COc2ccccc2OC)o1 | 95.5 | 97% (inactive) | 95.5% (inactive) | 87.6% (inactive) | 97.2% (inactive) | 5.99% (inactive) | 91.3 | 97.2 | -6.27% (inactive) | 0% (inactive) |
| CC(C)(C)OC(=O)N1CCCC1C(=O)N1CCc2ccccc21 (stereo not given) | 95.5 | 86% (inactive) | 95.5% (inactive) | 94.9% (inactive) | 84.9% (inactive) | -4.58% (inactive) | 89.4 | 84.9 | 1.17% (inactive) | -3.81% (inactive) |
| O=C(c1cccnc1NCc1ccccc1)N1CCOCC1 | 77.5 | 126% (inactive) | 77.5% (inactive) | 86.4% (inactive) | 93.8% (inactive) | 0.76% (inactive) | 93 | 93.8 | 1.08% (inactive) | 23.2% (inactive) |
| CCOC(=O)C1C(=O)N(C(=O)c2ccc(OC)cc2)CC1c1ccccc1 (stereo not given) | 91.5 | 94.5% (inactive) | 91.5% (inactive) | 83.3% (inactive) | 86.6% (inactive) | 1.9% (inactive) | 84.7 | 86.6 | -0.65% (inactive) | -5.41% (inactive) |
| Cc1ccc2[nH]c(=O)c(CN(Cc3ccc4c(c3)OCO4)Cc3nnnn3Cc3ccco3)cc2c1 | 102 | 93% (inactive) | 102% (inactive) | 106% (inactive) | 88.9% (inactive) | -3.68% (inactive) | 92.6 | 88.9 | -2.99% (inactive) | -3.49% (inactive) |
| COc1ccc(N2CCN(C(=O)COc3ccc4ccccc4c3)CC2)cc1 | 77.5 | 86.5% (inactive) | 77.5% (inactive) | 84.8% (inactive) | 108% (inactive) | 17.1% (inactive) | 90.8 | 108 | -6.35% (inactive) | 3.11% (inactive) |
| C/C(=N\O)C(=O)NCCCNCCCN(C)C | 104 | 94.5% (inactive) | 104% (inactive) | 117% (inactive) | 98.2% (inactive) | -3.41% (inactive) | 102 | 98.2 | -6.16% (inactive) | 0.48% (inactive) |
| CCOc1ccccc1CNC(=O)CCN1C(=O)COc2ccccc21 | 104 | 110% (inactive) | 104% (inactive) | 88.8% (inactive) | 92.9% (inactive) | 3.42% (inactive) | 89.5 | 92.9 | -1.15% (inactive) | -7% (inactive) |
| CC(C)c1ccc(S(=O)(=O)N2CCN(CCC(=O)Nc3ccc(N(C)C)cc3)CC2)cc1 | 100 | 93% (inactive) | 100% (inactive) | 66.8% (inactive) | 60.6% (inactive) | 40.2% (inactive) | 20.4 | 60.6 | -3.29% (inactive) | -4.67% (inactive) |
| CCOc1ccc(NC(=O)CN(C)S(=O)(=O)c2cccs2)cc1 | 104 | 100% (inactive) | 104% (inactive) | 101% (inactive) | 93.9% (inactive) | 6.1% (inactive) | 87.8 | 93.9 | -3.2% (inactive) | 1.45% (inactive) |
| Cc1ccc2[nH]c(=O)c(CN(CCCN3CCOCC3)C(=O)Nc3cccc(Cl)c3)cc2c1 | 75.5 | 75% (inactive) | 75.5% (inactive) | 47% (inactive) | 55.4% (inactive) | 5.47% (inactive) | 49.9 | 55.4 | -3.33% (inactive) | 2.13% (inactive) |
| Cc1cccc(C(=O)N2CCC(n3nnc4cc(F)ccc43)CC2)c1 | 95 | 113% (inactive) | 95% (inactive) | 92.6% (inactive) | 86.4% (inactive) | -3.98% (inactive) | 90.4 | 86.4 | -3.21% (inactive) | 2.67% (inactive) |
| COc1ccc(-c2nn3c(-c4ccncc4)nnc3s2)cc1OC | 105 | 116% (inactive) | 105% (inactive) | 104% (inactive) | 99.2% (inactive) | -8.5% (inactive) | 108 | 99.2 | -0.39% (inactive) | 0.16% (inactive) |
| CSc1nc(NC(C)(C)C)nc(Oc2ccc(=O)[nH]n2)n1 | 101 | 93.5% (inactive) | 101% (inactive) | 107% (inactive) | 92.1% (inactive) | 0.405% (inactive) | 91.7 | 92.1 | -3.82% (inactive) | 2.46% (inactive) |
| COc1ccc2c(c1OC)C(=O)N(c1ccc3c(c1)CCC3)C2=O | 96.5 | 100% (inactive) | 96.5% (inactive) | 90.3% (inactive) | 107% (inactive) | 12.6% (inactive) | 94.9 | 107 | -3.07% (inactive) | 25.7% (inactive) |
| COc1cccc(N2CCN(Cc3nc(N)nc(Nc4ccccc4OC)n3)CC2)c1 | 124 | 92% (inactive) | 124% (inactive) | 107% (inactive) | 77.4% (inactive) | -7.01% (inactive) | 84.4 | 77.4 | -3.95% (inactive) | 1.13% (inactive) |
| Cc1ccc(C(c2sc3nc(C)nn3c2O)N2CC(C)OC(C)C2)cc1 (stereo not given) | 97 | 93% (inactive) | 97% (inactive) | 104% (inactive) | 101% (inactive) | 11.1% (inactive) | 90.2 | 101 | -1.17% (inactive) | 0.49% (inactive) |
| CCOc1ccc(NCc2nnc(SCC(=O)Nc3cc(C)on3)n2-c2ccccc2OC)cc1 | 106 | 79% (inactive) | 106% (inactive) | 41.7% (inactive) | 13.1% (active) | -19% (inactive) | 32.1 | 13.1 | -4.8% (inactive) | 2.86% (inactive) |
| COc1cc(OC)c(C2C(C#N)=C(N)OC3=C2C(=O)CC(C)(C)C3)cc1OC (stereo not given) | 85.5 | 106% (inactive) | 85.5% (inactive) | 61.9% (inactive) | 83.2% (inactive) | -1.53% (inactive) | 84.7 | 83.2 | 0.91% (inactive) | -9.02% (inactive) |
| COCCn1c(=O)[nH]c2cc(C(=O)NCc3cccnc3)ccc2c1=O | 89.5 | 88.5% (inactive) | 89.5% (inactive) | 107% (inactive) | 97.9% (inactive) | 4.27% (inactive) | 93.6 | 97.9 | -7.57% (inactive) | 1.17% (inactive) |
| Cc1cc(=O)n(C)c(=O)n1CCCCCN1CCCC1 | 96.5 | 80% (inactive) | 96.5% (inactive) | 100% (inactive) | 99.8% (inactive) | 14.7% (inactive) | 85.2 | 99.8 | -1.2% (inactive) | 0.48% (inactive) |
| COc1cccc(C(=O)Nc2ccc(C)cc2)c1 | 99 | 102% (inactive) | 99% (inactive) | 84.6% (inactive) | 92.3% (inactive) | 3.96% (inactive) | 88.3 | 92.3 | -3.47% (inactive) | -7.46% (inactive) |
| COc1ccc(S(=O)(=O)Nc2ccc(F)c(F)c2)cc1Cl | 74 | 82.5% (inactive) | 74% (inactive) | 90.4% (inactive) | 90.2% (inactive) | -2.64% (inactive) | 92.8 | 90.2 | -4.59% (inactive) | 4.26% (inactive) |
| Cc1ccc(S(=O)(=O)Cc2ccc(C(=O)NCc3ccc4c(c3)OCO4)o2)cc1 | 98 | 84% (inactive) | 98% (inactive) | 84.7% (inactive) | 94.1% (inactive) | 6.79% (inactive) | 87.3 | 94.1 | -3.29% (inactive) | -4.76% (inactive) |
| O=C(CCn1nc(-c2ccc(Cl)cc2)ccc1=O)N1CCN(c2ccccn2)CC1 | 96.5 | 92.5% (inactive) | 96.5% (inactive) | 101% (inactive) | 91.1% (inactive) | -4.79% (inactive) | 95.9 | 91.1 | -3.42% (inactive) | -3.87% (inactive) |
| Cc1ccc(C(=O)CC2(O)C(=O)N(CN3CCOCC3)c3ccccc32)cc1 (stereo not given) | 100 | 90.5% (inactive) | 100% (inactive) | 85.9% (inactive) | 94.6% (inactive) | -5.11% (inactive) | 99.7 | 94.6 | -3.55% (inactive) | -4.83% (inactive) |
| COc1ccc(C(C(C(=O)c2ccco2)N2CCOCC2)N2CCOCC2)cc1 (stereo not given) | 97 | 95% (inactive) | 97% (inactive) | 85.6% (inactive) | 87.3% (inactive) | -4.03% (inactive) | 91.4 | 87.3 | -6.53% (inactive) | -10.6% (inactive) |
